From publication PMC5357090 (Saudi Pharmaceutical Journal : SPJ, 2016)
pIC50: −log10 of the molar value. Where two headings read alike, the source gives them in different places.

Legend:
α-amylase = test: α-Amylase assay; assay type: biochemical; conditions: compared to the standard acarbose; 50-1000 μm
Summary of the method: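 α-Amylase was used at 0.1 mg/mL in PBS (0.02 mol/L, pH 6.8). Enzyme was preincubated with the test solution at 37 °C for 5 min. The reaction was started with 1.0% (w/v) starch. It was stopped with DNS reagent (1% dinitrosalicylic acid, 0.05% Na2SO3, 1% NaOH), then heated at 100 °C for 5 min and cooled to room temperature. Absorbance was read at 540 nm.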

MCF-7 = test: In vitro anticancer activity, MTT assay, MCF-7; assay type: cell-based; conditions: for pIC50: Homo sapiens, MCF7, 48 h, read-out: IC50 MCF-7; for anticancer activity against MCF-7 cells (in words): MTT, 48 h exposure, compared with the standard cisplatin
HeLa = test: In vitro anticancer activity, MTT assay, HeLa; assay type: cell-based, human; conditions: for pIC50: Homo sapiens, HeLa, 48 h; for anticancer activity against HeLa cells (in words): MTT, 48 h exposure, compared with the standard cisplatin
Summary of the method: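 HeLa cells came from NCCS and were kept in MEM with 10% FBS at 37 °C and 5% CO2. Cells were seeded at 10,000/well in 5% FBS medium and left 24 h to attach. DMSO solutions were diluted in serum-free medium to 6.25–100 µM (five concentrations) and applied for 48 h, in triplicate. MTT was added for 4 h at 37 °C, formazan dissolved in DMSO, and A570 read. % inhibition was taken against untreated control. IC50 came from nonlinear regression against log concentration.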

[1] = read-out: IC50 values, range over MCF-7 and HeLa cells

inhibitory activity against α-amylase (in words) (α-amylase) | pIC50 (MCF-7) | pIC50 (HeLa; read-out: IC50 HeLa) | pIC50 (HeLa; [1]) | SMILES | anticancer activity against MCF-7 cells (in words) (MCF-7) | anticancer activity against HeLa cells (in words) (HeLa)
moderate activities | 4.20 | 4.23 | – | O=C(Nc1cccc(-c2nnc(C3CCCCC3)o2)c1)c1cc(F)cc(F)c1 [Compound 7d, N-[3-(5-Cyclohexyl-[1,3,4]oxadiazol-2-yl)-phenyl]-3,5-difluoro-benzamide] | good activity | good activity
– | ≤ 4.00 | ≤ 4.00 | – | O=C(C=Cc1ccco1)Nc1cccc(-c2nnc(C3CCCCC3)o2)c1 [Compound 7i, N-[3-(5-Cyclohexyl-[1,3,4]oxadiazol-2-yl)-phenyl]-3-furan-2-yl-acrylamide] | – | –
better than all other compounds | ≤ 4.00 | ≤ 4.00 | – | O=S(=O)(Nc1cccc(-c2nnc(C3CCCCC3)o2)c1)c1cc(Cl)cc(Cl)c1 [Compound 8c, 3,5-Dichloro-N-[3-(5-cyclohexyl-[1,3,4]oxadiazol-2-yl)-phenyl]-benzenesulphonamide] | – | –
better than all other compounds | ≤ 4.00 | 4.00 | – | O=C(Cc1c[nH]c2ccccc12)Nc1cccc(-c2nnc(C3CCCCC3)o2)c1 [Compound 7f, N-[3-(5-Cyclohexyl-[1,3,4]oxadiazol-2-yl)-phenyl]-2-(1H-indol-3-yl)-acetamide] | – | –
– | ≤ 4.00 | ≤ 4.00 | – | Cc1ccc(S(=O)(=O)Nc2cccc(-c3nnc(C4CCCCC4)o3)c2)cc1 [Compound 8a, N-[3-(5-Cyclohexyl-[1,3,4]oxadiazol-2-yl)-phenyl]-4-methyl-benzenesulphonamide] | – | –
moderate activities | ≤ 4.00 | ≤ 4.00 | – | O=C(Nc1cccc(-c2nnc(C3CCCCC3)o2)c1)C1CCCC1 [Compound 7g, Cyclopentane carboxylic acid [3-(5-cyclohexyl-[1,3,4]oxadiazol-2-yl)-phenyl]-amide] | – | –
– | ≤ 4.00 | ≤ 4.00 | – | O=C(Nc1cccc(-c2nnc(C3CCCCC3)o2)c1)c1ccco1 [Compound 7h, Furan-2-carboxylic acid [3-(5-cyclohexyl-[1,3,4]oxadiazol-2-yl)-phenyl]-amide] | – | –
– | 4.22 | 4.20 | – | CC(C)(C)c1ccc(S(=O)(=O)Nc2cccc(-c3nnc(C4CCCCC4)o3)c2)cc1 [Compound 8b, 4-tert-Butyl-N-[3-(5-cyclohexyl-[1,3,4]oxadiazol-2-yl)-phenyl]-benzenesulphonamide] | good activity | good activity
moderate activities | ≤ 4.00 | ≤ 4.00 | – | O=C(Nc1cccc(-c2nnc(C3CCCCC3)o2)c1)c1cnccn1 [Compound 7e, Pyrazine-2-carboxylic acid [3-(5-cyclohexyl-[1,3,4]oxadiazol-2-yl)-phenyl]-amide] | – | –

Second part, the molecule before the results:

SMILES | inhibitory activity against α-amylase (in words) (α-amylase) | pIC50 (MCF-7) | pIC50 (HeLa; read-out: IC50 HeLa) | pIC50 (HeLa; [1]) | anticancer activity against MCF-7 cells (in words) (MCF-7) | anticancer activity against HeLa cells (in words) (HeLa)
Cc1ccc(C(=O)Nc2cccc(-c3nnc(C4CCCCC4)o3)c2)cc1 [Compound 7b, N-[3-(5-Cyclohexyl-[1,3,4]oxadiazol-2-yl)-phenyl]-4-methyl-benzamide] | – | ≤ 4.00 | ≤ 4.00 | – | – | –
O=C(Nc1ccc(F)cc1)Nc1cccc(-c2nnc(C3CCCCC3)o2)c1 [Compound 6a, 1-[3-(5-Cyclohexyl-[1,3,4]oxadiazol-2-yl)-phenyl]-3-(4-fluoro-phenyl)-urea] | moderate activities | 4.09 | 4.10 | – | good activity | good activity
O=C(Cc1ccccc1F)Nc1cccc(-c2nnc(C3CCCCC3)o2)c1 [Compound 7c, N-[3-(5-Cyclohexyl-[1,3,4]oxadiazol-2-yl)-phenyl]-2-(2-fluoro-phenyl)acetamide] | – | 4.11 | 4.10 | – | good activity | good activity
O=C(Nc1cccc(-c2nnc(C3CCCCC3)o2)c1)c1ccc(Cl)cc1 [Compound 7a, 4-Chloro-N-[3-(5-cyclohexyl-[1,3,4]oxadiazol-2-yl)-phenyl]-benzamide] | – | ≤ 4.00 | ≤ 4.00 | – | – | –
Cc1ccc(NC(=O)Nc2cccc(-c3nnc(C4CCCCC4)o3)c2)cc1 [Compound 6b, 1-[3-(5-Cyclohexyl-[1,3,4]oxadiazol-2-yl)-phenyl]-3-p-tolyl-urea] | moderate activities | 4.63 | 4.52 | 4.34 to 4.63 | significant activity | significant activity
COc1cccc(NC(=O)Nc2cccc(-c3nnc(C4CCCCC4)o3)c2)c1 [Compound 6c, 1-[3-(5-Cyclohexyl-[1,3,4]oxadiazol-2-yl)-phenyl]-3-(3-methoxy-phenyl)-urea] | – | 4.54 | 4.34 | 4.34 to 4.63 | significant activity | significant activity
